This is a sample that favours compounds with a hit; in the whole collection about 1.7% have one here.
PP5 inh – PP5 phosphatase inhibitors, primary screen, biochemical, fluorescence; purified PP5c, OMFP substrate fluorescence; 0.18% of 320,000 active; Serine/threonine-protein phosphatase 5 (Homo sapiens), P53041; inhibition, % at 6.7 µM;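 active = inhibition above the campaign's mean inhibition across all tested compounds plus 3 SD, cut at about 9.5% in these data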
m5-HT2A agonist – mouse Htr2a agonists via beta-arrestin recruitment, primary screen, cell-based, luminescence; activation, % at 7.6 µM; 5-hydroxytryptamine receptor 2A (Mus musculus), P35363; 0.66% of 360,000 active; AID 624169, 2012; CHO-K1 mHTR2A beta-arrestin complementation; percent of 30 µM serotonin response;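 active = activation above a run cutoff, the mean activation of all tested compounds plus 3 SD, cut at about 14% in these data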
Target sequence (P35363 whole entry, looked up): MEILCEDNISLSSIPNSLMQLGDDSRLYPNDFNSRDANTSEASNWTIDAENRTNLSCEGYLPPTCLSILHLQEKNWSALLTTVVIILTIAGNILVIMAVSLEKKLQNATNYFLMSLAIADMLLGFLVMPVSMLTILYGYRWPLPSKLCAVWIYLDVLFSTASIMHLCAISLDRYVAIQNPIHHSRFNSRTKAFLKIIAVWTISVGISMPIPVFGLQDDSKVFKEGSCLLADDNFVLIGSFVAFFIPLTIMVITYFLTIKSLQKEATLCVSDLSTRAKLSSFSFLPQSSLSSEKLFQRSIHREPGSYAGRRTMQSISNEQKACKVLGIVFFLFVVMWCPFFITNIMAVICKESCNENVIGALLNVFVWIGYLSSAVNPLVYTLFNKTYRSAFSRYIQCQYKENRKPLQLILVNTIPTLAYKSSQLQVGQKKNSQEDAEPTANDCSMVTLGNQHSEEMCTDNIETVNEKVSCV
PP1 inh – PP1-alpha phosphatase inhibitors, primary screen, counter-screen for PP5 inhibitor project, biochemical, fluorescence, OMFP substrate, single point; 0.9% of 320,000 active; inhibition, % at 6.7 µM; AID 2235, 2010; purified PP1alpha;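 active = inhibition above the mean inhibition of all tested compounds plus 3 SD, computed separately for each screening campaign, cut at about 15% in these data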
T cell HTS – modulators of CD8 T cell-vesicle binding, primary screen, mouse 2C CD8+ T cells, flow cytometry; 2C CD8+ T cell-vesicle binding; stronger effect = lower value; response (vesicle binding), % at 7 µM; 0.068% of 330,000 active;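 active = response, share of CD8 T cells binding vesicles, and their 90th percentile fluorescence all below set limits, cut at about 80% in these data, passing the limit was not always enough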;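 also: values below 100% mean blocked vesicle binding to the CD8+ T cells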
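Material: murine 2C transgenic CD8+ T lymphocytes / Also added: QL9-peptide-loaded Drosophila micro-vesicles bearing Ld, ICAM-1 and B7-1 / Schedule: binding step 1.5 h, 37 °C, antibody labelling 20 min, ice / Signal: flow cytometry, PE anti-B7-1 (FL2) versus Alexa647 anti-CD8 (FL8), PFA-fixed / Evaluation: percent CD8+ FL2 mean versus row control / Benchmarks: naked versus QL9-loaded vesicles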
GASC-1 inh – inhibitors of GASC-1 histone demethylase, primary screen, biochemical, fluorescence, DELFIA europium. Lysine-specific demethylase 4C (Homo sapiens), Q9H3R0. GST-JMJD2C(1-420) H3K9me3 demethylation. inhibition, % at 2.35 µM. 0.069% of 330,000 active;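 active = more than half of a compound's replicate wells show inhibition beyond 50%, single wells judged on their own value; inconclusive = some, but no more than half, of replicates pass 50% inhibition; inactive = no replicate passes 50% inhibition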;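 also: signal counts dimethyl H3K9 product captured on neutravidin plate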
OPRM1 ag – OPRM1 agonists via beta-arrestin recruitment, confirmation, counter-screen for mouse HTR2A agonist project, cell-based, luminescence, single concentration; shares compounds with m5-HT2A agonist; U2OS OPRM1 beta-arrestin PathHunter; DMSO 0%, DAMGO 9.3 µM 100%; activation, % at 9.3 µM; AID 624380, 2012; 5.3% of 2,300 active;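 active = mean activation above the mean of DMSO-only wells plus 3 SD, cut at about 0.5% in these data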
m5-HT2A ag conf – mouse HTR2A agonists, beta-arrestin recruitment, confirmation, cell-based, luminescence, CHO-K1 PathHunter, triplicate; shares compounds with m5-HT2A agonist; activation, % at 7.6 µM; DMSO 0%, 30 µM serotonin 100%; 19% of 2,300 active;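 active = mean activation across triplicates above the hit threshold derived in the original primary screen, cut at about 15% in these data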
Large screens that a line does not name were inactive (follow-up assays come after a bar, where shown); ! = not confirmed by another sample.

COc1ccc(-c2ccc3c(c2)S(=O)(=O)c2cccc(C(=O)O)c2C3=O)cc1OC	none (no result: GASC-1 inh)
COc1ccccc1N1C(=O)c2cccc3cccc(c23)C1=O	none
N#C/C=C(/N)N1CCN(c2ccc(Cl)c(Cl)c2)CC1	m5-HT2A agonist 35.4 | OPRM1 ag inactive | m5-HT2A ag conf 18.8
Cc1c(Cl)cccc1NC(=O)CSC(N)=O	none
COc1ccccc1C=C1CCc2ccccc2C1=O	none (no result: PP5 inh, PP1 inh, T cell HTS, GASC-1 inh)
COc1ccc(CCNC(=O)CC(C)S(=O)(=O)c2ccc3c(c2)NC(=O)CO3)cc1OC (configuration not stated)	m5-HT2A agonist 15.3 | OPRM1 ag inactive | m5-HT2A ag conf inactive
CC(=O)Nc1nc(C)cs1	m5-HT2A agonist 16 | OPRM1 ag inactive | m5-HT2A ag conf inactive
O=S(=O)(c1cccc2cccnc12)N1CCOCC1	m5-HT2A agonist 21.2 | OPRM1 ag inactive | m5-HT2A ag conf inactive
C=CCn1c(N)c(C(=O)Nc2cccc(C)c2)c2nc3ccccc3nc21	m5-HT2A agonist 19.7 | OPRM1 ag inactive | m5-HT2A ag conf inactive
CC(/C=C1\SC(=Nc2cccnc2)NC1=O)=C\c1ccccc1	none
COC(=O)C(C)n1nnc2sc(-c3ccccc3)cc2c1=O (configuration not stated)	m5-HT2A agonist 16 | OPRM1 ag inactive | m5-HT2A ag conf inactive
O=c1[nH]c(C2CCN(S(=O)(=O)c3ccccc3)CC2)nc2c1nnn2Cc1ccc2c(c1)OCCO2	none
CCCCOc1ccc(C(=O)Nc2ccc(N3CCN(C(=O)C(C)C)CC3)cc2)cc1	none
CC1(C(=O)Nc2cnc3ccccc3c2)CCN1Cc1ccc(OC(F)(F)F)cc1 (configuration not stated)	none (no result: PP5 inh, PP1 inh, T cell HTS, GASC-1 inh)
COc1ccc(NC(=O)Nc2cccc3c2O[C@H](CN(C)S(=O)(=O)c2c(C)noc2C)[C@@H](C)CN([C@H](C)CO)C3=O)cc1	none (no result: PP5 inh, PP1 inh)
CC1CCCCC1NC(=O)COC(=O)c1cccn1C (configuration not stated)	m5-HT2A agonist 15 | OPRM1 ag inactive | m5-HT2A ag conf inactive
O=[N+]([O-])c1ccc(/C=N/Nc2nc(NCc3ccccc3)nc(N3CCOCC3)n2)cc1	none
CC1Sc2ccc(S(=O)(=O)CCC(=O)N3CCN(c4ccccc4F)CC3)cc2NC1=O (configuration not stated)	none
Cc1ccc([C@@H]2[C@@H]3C(=O)N(C)C(=O)[C@@H]3[C@]3(C)C(=O)N(Cc4ccccn4)CC(=O)N23)o1	m5-HT2A agonist 17 | OPRM1 ag inactive | m5-HT2A ag conf inactive
CC1(C)OC(=O)C2=C(C[C@@H](CCc3ccccc3)O[C@H]2C2CCCC2)O1	none (no result: PP5 inh, PP1 inh, T cell HTS, GASC-1 inh)
CCCCCCN1C(=O)CC(NC(=O)OCC2c3ccccc3-c3ccccc32)C/C=C\C1C(C)C (configuration not stated)	m5-HT2A agonist 16.0 (no result: PP5 inh, PP1 inh, T cell HTS, GASC-1 inh) | OPRM1 ag inactive | m5-HT2A ag conf inactive
O=C(CCN1CCN(c2ccccc2)CC1)NNC(=O)Cc1ccc(Br)cc1	none (no result: PP5 inh, PP1 inh, T cell HTS, GASC-1 inh)
CSCCC(c1nc2ccccc2[nH]1)n1c(-c2cc(C(F)(F)F)cc(C(F)(F)F)c2)nc2ccccc21 (configuration not stated)	m5-HT2A agonist 19.3 (no result: PP5 inh, PP1 inh, T cell HTS, GASC-1 inh) | OPRM1 ag 0.8 | m5-HT2A ag conf inactive
CCOC(=O)CNS(=O)(=O)c1cc(-c2nnc(Nc3ccc4c(c3)OCO4)c3ccccc23)ccc1C	m5-HT2A agonist 17.4 | OPRM1 ag inactive | m5-HT2A ag conf inactive
COc1ccc(CC(=O)OCC(=O)Nc2ncc(Cl)c(C)c2Cl)cc1	m5-HT2A agonist 15 (no result: PP5 inh, PP1 inh, T cell HTS, GASC-1 inh) | OPRM1 ag inactive | m5-HT2A ag conf inactive
NC(=O)CCCn1c(C(=O)c2cc(Cl)c(N)c(Cl)c2)c2ccc([N+](=O)[O-])cc2[n+]1[O-]	none
COc1ccc(S(=O)(=O)N2CCOC2CNC(=O)C(=O)NCCc2ccccc2)cc1 (configuration not stated)	m5-HT2A agonist 46.0 | OPRM1 ag inactive | m5-HT2A ag conf inactive
COc1ccc(NC2CCCN(C(=O)Cn3ccc(C)n3)C2)cc1OC (configuration not stated)	m5-HT2A agonist 15 | OPRM1 ag inactive | m5-HT2A ag conf inactive
O=C(Cn1nc(CNc2ccc(Cl)cc2)[n+]2c1CCCCC2)c1ccccc1	none
CC(C)CN(Cc1cc(=O)oc2cc(-c3ccccc3)c(O)cc12)CC(C)C	m5-HT2A agonist 16 | OPRM1 ag 2.3 | m5-HT2A ag conf 22
CCN(Cc1ccccc1)Cc1nnnn1Cc1ccccc1	none
O=C(Cn1cnc2sc(-c3ccccc3)cc2c1=O)NCCc1ccccc1	none
Cc1cccc(NS(=O)(=O)c2ccc(NC(=O)N3CCCCC3)cc2)c1	m5-HT2A agonist 15 | OPRM1 ag inactive | m5-HT2A ag conf inactive
CCOc1ccc(-n2c(SCc3nc(-c4cccs4)no3)nnc2-c2ccncc2)cc1	m5-HT2A agonist 29 | OPRM1 ag inactive | m5-HT2A ag conf inactive
COc1ccc(C(=O)COC(=O)c2cc(=O)c3ccccc3o2)c(OC)c1	none (no result: PP5 inh, PP1 inh, T cell HTS, GASC-1 inh)
CCCCn1c(-c2ccc(C(C)(C)C)cc2)nc2cc3[nH]c(=O)c(C(C)C)nc3cc21	none
O=C(C1CCN(S(=O)(=O)c2ccccc2F)CC1)N1CCCC1	none (no result: PP5 inh, PP1 inh, T cell HTS, GASC-1 inh)
Cc1c(NC(=S)N/N=C/c2ccc(O)cc2)c(=O)n(-c2ccccc2)n1C	none
Cc1cc2oc(=O)cc(CN3CCN(c4ccc(Cl)c(Cl)c4)CC3)c2cc1Cl	m5-HT2A agonist 17.2 (no result: PP5 inh, PP1 inh, T cell HTS, GASC-1 inh) | OPRM1 ag inactive | m5-HT2A ag conf inactive
C#CCOCCOCCOCCNc1nc(N2CCN(C(=O)CCCCCCCCCCNC(=O)Cn3cc(CCCCCN)nn3)CC2)nc(N2CCN(C(=O)CCCCCCCCCCNC(=O)Cn3cc(C[C@@H](C)O)nn3)CC2)n1	none (no result: GASC-1 inh)
CC1CCc2c(sc(Nc3nc4c(F)cccc4s3)c2C(N)=O)C1 (configuration not stated)	m5-HT2A agonist 19 | OPRM1 ag inactive | m5-HT2A ag conf inactive
O=C(Nc1ccncc1)c1cc(-c2cccc(Br)c2)nc2ccccc12	m5-HT2A agonist 14.8 | OPRM1 ag 3.7 | m5-HT2A ag conf inactive
CC(=O)c1ccc(NC(=O)CN2CCC(NC(=O)c3ccccc3C)CC2)cc1	m5-HT2A agonist 23 (no result: PP5 inh, PP1 inh, T cell HTS, GASC-1 inh) | OPRM1 ag inactive | m5-HT2A ag conf inactive
CC(=O)N1CCN(C(=O)c2ccc(S(=O)(=O)Nc3ccccc3Cl)cc2)CC1	m5-HT2A agonist 15.8 | OPRM1 ag 0.9 | m5-HT2A ag conf inactive
C#CCNCCS(=O)(=O)N(Cc1ccc(Br)cc1)[C@@H](C)C(=O)O	none (no result: PP5 inh, PP1 inh, T cell HTS, GASC-1 inh)
CC(=O)CSc1nc(C(F)(F)F)cc(=O)n1-c1ccccc1	none
CC(OC(=O)C1=COCCO1)C(=O)Nc1ccc(Cl)cn1 (configuration not stated)	none

Compound activity: PubChem BioAssay, several laboratories
